Source: PubChem
MIN6 prolif: inducers of beta-cell replication in MIN6 cells; MIN6 cells proliferation, ATPlite luminescence, 48 h; cells starved in 0.2% serum; 100% = growth in 10% serum; proliferation, % at 10 µM; actives 0.29% (n = 330,000); AID 2380;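 active = compounds whose signal lies at least 3.5 SD above the mean of all wells on their plate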;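 note: 0% = DMSO-treated cells in low-serum medium and 100% = 10% serum control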
TLR9-MyD88 inh: inhibitors of human TLR9-MyD88 binding; inhibition, % at 4.98 µM; CHO BLA complementation TLR9-MyD88, CCF4 FRET ratio; Q9NR96+Q99836; actives 0.21% (n = 340,000);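 active = inhibition above the mean over all tested compounds plus 3 SD, cut at about 21% in these data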;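 note: 0% = DMSO only wells and 100% = clavulanate BLA inhibitor control wells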
TLR4-MyD88 BLA: blocks binding of human TLR4 to MyD88. HeLa CL3-4 TLR4/MyD88 BLA complementation, FRET ratio. inhibition, % at 8.4 µM. actives 0.18% (n = 200,000); in the data active = inhibition above about 25%;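 note: 0% = vehicle and 100% = reference inhibitor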
MC4R antag cAMP: antagonists of human melanocortin 4 receptor (MC4R) | P32245 | inhibition, % at 6.5 µM | AID 540295 | MC4R-expressing cells, MTII-stimulated cAMP, LANCE TR-FRET | actives 0.48% (n = 360,000);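 active = inhibition above its plate's cutoff, the mean of tested wells on that plate plus 3 SD, cut at about 29% in these data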;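 note: 0% = Melanotan II alone and 100% = Melanotan II plus saturating MCL0020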
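material = U2OS cells stably expressing human melanocortin 4 receptor (MC4R) | also added = Melanotan II challenge | dosing = single nominal compound dose of 6.5 µM | detection = TR-FRET with Eu-cAMP and labeled anti-cAMP, 671 nm | replication = singlicate | timing = compound 30 min, challenge 1 h, detection 1 h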
MC4R barr agon: agonists of human melanocortin 4 receptor (MC4R) beta-arrestin | U2OS MC4R beta-arrestin complementation, luminescence; percent of melanotan II response, DMSO zero | actives 0.98% (n = 360,000) | P32245 | activation, % at 8.9 µM;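 active = activation above a per-plate cutoff, the mean activation of sample wells on that plate plus 3 SD, cut at about 8% in these data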
NOD2 RIPK2 PPI: NOD2-RIPK2 protein interaction inhibition. CHO BLA complementation NOD2-RIPK2, CCF4 ratio. inhibition, % at 4.98 µM. actives 0.38% (n = 360,000). AID 624267; in the data active = inhibition above about 21%;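 note: 0% = vehicle only and 100% = reference blocker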
MC4R barr ag: human MC4R beta-arrestin agonism confirmation. shares compounds with MC4R barr agon. U2OS MC4R beta-arrestin recruitment, luminescence; scaled DMSO 0%, Melanotan II 100%. activation, % at 8.9 µM. actives 31% (n = 2,400). AID 602192;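 active = mean activation across replicates above the hit cutoff set in the earlier primary screen, cut at about 8% in these data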
MOR DOR agonist: counter-screen for MC4R agonists: agonists of mu-delta opioid heterodimer; shares compounds with MC4R barr agon; U2OS PathHunter beta-arrestin, beta-gal luminescence; percent of deltorphin B response, DMSO zero; activation, % at 9.2 µM; actives 5.8% (n = 2,400); AID 602194;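 active = mean activation across replicates exceeds the hit threshold derived in the earlier primary screen, cut at about 18% in these data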;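 note: 100% = deltorphin B at 0.9 µM final and 0% = DMSO alone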
The depositor's hits bear a star; ! = a repeat was not active. Shown are actives, neighbours in structure and some others; about 2.1% of the full set was active somewhere.

How did Cc1ccccc1-c1cnc(C(O)c2c(C)cccc2C)[nH]1 (configuration not stated) do in these assays?
MC4R antag cAMP: 1.8; MC4R barr agon: 0.6; NOD2 RIPK2 PPI: 3.2

Results for Cc1ccc(N(C(=O)c2csnn2)C(C(=O)NC2CCCC2)c2ccccn2)cc1 (configuration not stated) ?
MIN6 prolif: 2.6; TLR9-MyD88 inh: 7.6; MC4R antag cAMP: 15.4; MC4R barr agon: 0.9; NOD2 RIPK2 PPI: 1.3

Results for COc1ccc(-c2sc3cc(OC)c(OC)cc3c2C#CCO)cc1 ?
MIN6 prolif: 0.5; TLR9-MyD88 inh: -5.9; MC4R antag cAMP: 7.3; MC4R barr agon: 17.7*; NOD2 RIPK2 PPI: 4.8; MC4R barr ag: 16.1*; MOR DOR agonist: 14.9

What do the screens show for `COCCN(Cc1cc2cc(C)ccc2n2nnnc12)C(=S)Nc1cccc(C)c1`?
MIN6 prolif: -2.2; TLR9-MyD88 inh: 0.3; TLR4-MyD88 BLA: 7.4; MC4R antag cAMP: 4.7; MC4R barr agon: -1.2; NOD2 RIPK2 PPI: -1.2

How did Cc1ccc(NC(=O)CCNC(=O)c2ccccc2Cl)cc1S(=O)(=O)N1CCOCC1 do in these assays?
MIN6 prolif: 1.9; TLR9-MyD88 inh: 1.2; MC4R antag cAMP: 6.5; MC4R barr agon: -1.0; NOD2 RIPK2 PPI: -10.9

How did Cc1cc(C)c(S(=O)(=O)Nc2nnc(C3CCCCC3)s2)c(C)c1 do in these assays?
MIN6 prolif: -4.0; TLR9-MyD88 inh: 2.3; MC4R antag cAMP: 11.6; MC4R barr agon: -2.5; NOD2 RIPK2 PPI: -5.9

How did Cc1ccc(C(=O)Nc2cccc(C(F)(F)F)c2)cc1NC(=O)c1nccnc1N do in these assays?
MIN6 prolif: 0.9; TLR9-MyD88 inh: -2.1; MC4R antag cAMP: -18.1; MC4R barr agon: 16.8*; NOD2 RIPK2 PPI: -1.5; MC4R barr ag: 7.8; MOR DOR agonist: 44.4*!

Results for O=C(COc1ccc2ccccc2c1)Nc1nc2ccccc2[nH]1 ?
MIN6 prolif: 0.9; TLR9-MyD88 inh: 1.6; TLR4-MyD88 BLA: 10.2; MC4R antag cAMP: 1.9; MC4R barr agon: 10.5*; NOD2 RIPK2 PPI: -1.4; MC4R barr ag: 0.1; MOR DOR agonist: 6.5

How did COc1cc(/C=C2/C(=N)N3C=CSC3=NC2=O)ccc1OCCCOc1ccccc1C do in these assays?
MIN6 prolif: -2.3; TLR9-MyD88 inh: -5.3; TLR4-MyD88 BLA: -1.7; MC4R antag cAMP: -28.9; MC4R barr agon: 16.8*; NOD2 RIPK2 PPI: 0.5; MC4R barr ag: 12.1*; MOR DOR agonist: 11.4

What do the screens show for `COc1ccc(NC(=O)c2ccc(F)c(F)c2)c2ccccc12`?
MIN6 prolif: -1.6; TLR9-MyD88 inh: -4.3; MC4R antag cAMP: 5.3; MC4R barr agon: 20.7*; NOD2 RIPK2 PPI: -2.0; MC4R barr ag: -0.8; MOR DOR agonist: 2.2

What do the screens show for `Cc1ccc(C2=NN3C(C2)c2ccccc2OC32C(=O)Nc3ccccc32)cc1` (configuration not stated)?
MIN6 prolif: -4.0; TLR9-MyD88 inh: 7.6; TLR4-MyD88 BLA: -12.9; MC4R antag cAMP: 4.7; MC4R barr agon: 10.1*; NOD2 RIPK2 PPI: -8.7; MC4R barr ag: 9.1*; MOR DOR agonist: 20.0*

Results for CCS(=O)(=O)N1CCCC(C(=O)NCCN2CCC(Cc3ccccc3)CC2)C1 (configuration not stated) ?
MIN6 prolif: -0.3; TLR9-MyD88 inh: 2.6; TLR4-MyD88 BLA: -15.5; MC4R antag cAMP: 4.9; MC4R barr agon: -0.2; NOD2 RIPK2 PPI: -6.0

Results for O=C(CCc1c[nH]c2ccccc12)NCC1COc2ccccc2O1 (configuration not stated) ?
MIN6 prolif: -1.4; TLR9-MyD88 inh: 3.2; TLR4-MyD88 BLA: 4.5; MC4R antag cAMP: 13.9; MC4R barr agon: 10.6*; NOD2 RIPK2 PPI: 0.8; MC4R barr ag: -3.4; MOR DOR agonist: 1.0
